RBBP9 inhibitor: inhibitors of human serine hydrolase RBBP9 | hit rate 0.2% among 220,000 | O75884 | AID 1515 | recombinant RBBP9, FP-Rh probe fluorescence polarization | inhibition, % at 7.94 µM;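 active = inhibition above the campaign mean of all tested compounds plus 3 SD, cut at about 14% in these data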;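 also: plate controls were DMSO wells with RBBP9 for no effect and wells lacking RBBP9 protein for full effect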
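Test system: recombinant human RBBP9. Quantity: 2.5 µM RBBP9 dispensing solution, before mixing. Detection: FP readout at 525/598 nm. Reagent: Serine-hydrolase probe FP-Rh, 375 nM pre-mixing. Measure: % inhibition. Control set: DMSO-treated enzyme wells and wells lacking RBBP9. Buffer or medium: Tris-NaCl-Pluronic buffer, pH 8.0. Times: preincubation 30 min plus labeling 45 min at 25 °C.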
PKD1 kinase inh: inhibitors of human PKD1 kinase. Q15139. PKD1 kinase fluorescence polarization assay. inhibition, % (concentration not given with the values). hit rate 0.056% among 200,000. AID 797; in the data active = inhibition above about 50%
PP1 counter: PP1-alpha (human) inhibition in PP5 counter-screen; purified PP1alpha, OMFP fluorescence; inhibition, % at 6.7 µM; hit rate 0.9% among 320,000; AID 2235;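 active = inhibition above the mean inhibition of all tested compounds plus 3 SD, computed separately for each screening campaign, cut at about 15% in these data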
PP5 primary: blocks human protein phosphatase 5 activity. P53041. purified PP5c, OMFP substrate fluorescence. inhibition, % at 6.7 µM. hit rate 0.18% among 320,000. AID 1987;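 active = inhibition above the campaign's mean inhibition across all tested compounds plus 3 SD, cut at about 9.5% in these data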;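 also: 0% = DMSO only and 100% = 100 µM cantharidin control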
Hsp70 act: transcriptional activators of Hsp70 | HeLa Hsp70 promoter luciferase reporter, luminescence; scaled: vehicle 0, proteasome-inhibitor control 100% | activation, % at 10 µM | hit rate 0.04% among 200,000;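 active = activation above the mean across all tested compounds plus 3 SD, cutoff set per campaign, cut at about 5.5% in these data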;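 also: 100% = MG132 at 30 µM as the positive control and 0% = DMSO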
p97 ATPase inh: human p97 ATPase inhibition. hit rate 0.42% among 220,000. recombinant p97 ATPase, Kinase-Glo ATP luminescence, 3 h. P55072. inhibition, % at 8 µM; in the data active = inhibition above about 15%;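 also: 0% = DMSO vehicle and 100% = wells lacking enzyme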
PP1 confirm: confirmation of human PP1 phosphatase inhibitors | hit rate 52% among 1,900 | shares compounds with PP1 counter | AID 2358 | inhibition, % at 6.7 µM | purified PP1alpha, OMFP substrate fluorescence;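 active = mean PP1 inhibition above a set limit taken from the earlier primary screen, cut at about 15% in these data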
PP5 inh counter: inhibits human PP5 phosphatase in PP1 counter-screen | shares compounds with PP1 counter | purified PP5c, OMFP fluorescence | inhibition, % at 6.7 µM | hit rate 4% among 1,900;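 active = mean PP5 inhibition over triplicate wells above about 9.5% taken from the earlier PP1 screen, limit read from the data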
The depositor's hits bear a star; x = no result given. In the library only some 1.5% were active in any assay of this set; here they are far more common.

SMILES	RBBP9 inhibitor	PKD1 kinase inh	PP1 counter	PP5 primary	Hsp70 act	p97 ATPase inh	PP1 confirm	PP5 inh counter
Cc1ccc(NC(=O)C2C3CCC(O3)C2C(=O)O)cc1C (stereo unspecified)	x	x	80.7*	83.1*	x	x	22.5*	43.0*
Cc1ccc(N(CCC(=O)N2CCOCC2)S(=O)(=O)c2ccccc2)cc1	x	x	-7.5	2.7	x	x	x	x
COc1ccc(C2c3c(-c4ccccc4O)n[nH]c3C(=O)N2Cc2ccco2)cc1OC (stereo unspecified)	-5.0	x	-3.1	2.5	x	5.5	x	x
CCn1c2ccccc2c2cc(NC(=O)COC(=O)c3ccc(NC(=O)CC#N)cc3)ccc21	x	x	64.1*	0.3	x	x	46.1*	-4.2
CCn1c(N)nc2c1c(=O)n(C)c(=O)n2C	-7.5	-1.9	-2.0	1.1	-0.2	-1.8	x	x
C/C(=N\NC(=O)COc1ccc(C)cc1Br)c1cc([N+](=O)[O-])cs1	-5.0	-12.4	22.0*	2.0	-0.3	5.0	23.5*	1.5
C/C=C/C=C\C(=O)Nc1cccc(C2=NOC3(C2)C[C@H](C(N)=O)N(C(=O)CC#N)C3)c1 (stereo partly specified)	x	x	18.8*	2.1	x	x	1.0	-2.9
C=CCOc1ccc(C(=O)Nc2ccccc2C(=O)NCc2cccnc2)cc1	x	x	0.1	-0.7	x	x	x	x
O=C(Nc1nccs1)c1cc2c(s1)-c1ccccc1OC2	-8.4	7.6	22.6*	-1.1	-0.2	6.4	26.2*	-3.9
CSc1nc(NCCOCCO)c2sc3nc(-c4ccco4)c4c(c3c2n1)CCC4	-5.1	1.6	44.9*	1.4	-0.3	9.2	25.3*	-0.5
CC(NC(=O)C1CCCN(S(=O)(=O)N2CCOCC2)C1)c1ccccc1 (stereo unspecified)	x	x	-4.0	2.6	x	x	x	x
Cc1cccc(C(=O)N/N=C/c2coc3ccccc3c2=O)c1	x	x	-0.3	0.1	x	x	x	x
Cc1nn(CC(=O)N(C)c2c(N)n(Cc3ccccc3)c(=O)[nH]c2=O)c(C)c1[N+](=O)[O-]	x	x	-10.6	2.2	x	x	x	x
O=C(Nc1ccccc1N1CCN(C(=O)c2ccc(Cl)cc2)CC1)c1cc(Br)ccc1Cl	-6.4	-5.2	17.6*	-0.1	-0.2	0.2	9.3	-2.6
Cc1nn(Cc2ccc(Cl)cc2Cl)c(C)c1NC(=O)C1C2CCC(O2)C1C(=O)O (stereo unspecified)	-6.1	3.5	31.8*	46.0*	-0.2	-6.8	12.3	22.5*
[S-]c1nnc(-c2ccc(Br)cc2)n1-c1ccccc1.[Zn+2]	x	x	20.1*	6.7	x	x	23.6*	-5.2
Cc1ccc(C)c(OCCn2cc(/C=C(/C#N)C(=O)NCC3CCCO3)c3ccccc32)c1 (stereo unspecified)	-22.1	-5.0	52.8*	6.3	0.0	-9.7	1.6	-2.5
O=c1c2ccccc2nc2n1CCC2	12.7	-9.5	52.2*	8.2	0.1	1.9	48.5*	0.6
O=C(Nc1ccc2oc(-c3cccc4ccccc34)nc2c1)c1ncn[nH]1	-1.1	-5.5	25.6*	-1.2	-0.2	4.9	3.8	-2.2
O=C(Cc1ccccc1)Nc1ccc(N2CCCC2)cc1	0.2	4.0	25.0*	3.5	-0.3	1.0	-11.3	-1.1
O=C(O)c1c(-c2ccccc2)c(-c2ccccc2)nc2ccccc12	-4.3	-2.6	-0.2	-1.2	0.5	2.1	x	x
COc1ccc(CCC(C)N2CCC(CO)(Cc3ccccc3)CC2)cc1 (stereo unspecified)	x	x	1.8	3.1	x	x	x	x
N#Cc1c(SCC(=O)Nc2nncs2)sc2c(O)cc(=O)[nH]c12	x	x	42.0*	-1.6	x	x	10.1	5.8
CC(C)(C)C1CCC2(CC1)Nc1cccc3cccc(c13)N2	1.3	-1.2	31.2*	-1.3	-0.1	1.6	25.1*	4.0
Cc1ccc(NC(=O)CNC(=O)c2cccs2)cc1S(=O)(=O)Nc1ccc(Cl)cc1	-13.7	-16.1	1.6	6.0	0.5	0.9	x	x
CC(C)C1Nc2ccc(C(=O)O)cc2C2C=CCC21 (stereo unspecified)	3.0	-1.6	5.0	0.8	-0.3	5.2	x	x
Cc1cc(C)n(-c2nc(Nc3ccccc3C)nc(-n3nc(C)cc3C)n2)n1	3.2	-7.5	35.8*	3.6	0.1	-1.6	38.3*	-1.8
